Sampled rows, rich in hits. Any-hit rate of the full collection: about 4.1%.
KCC2 mod = KCC2 (human) Cl- transport modulation; Q9H2X9; KCC2 cells, thallium flux FluoZin-2 fluorescence; B-score of Tl+ flux slope (higher = more flux/activation; lower = inhibition) at 10 µM; 190,000 tested, 2.2% active;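 active means thallium flux slope and its plate-corrected score both differing from the plate sample mean at a set confidence after two filtering rounds, in either direction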;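 further: slope of fluorescence scaled to starting intensity during 10 to 20 s after thallium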
Target sequence (Q9H2X9 whole entry, looked up): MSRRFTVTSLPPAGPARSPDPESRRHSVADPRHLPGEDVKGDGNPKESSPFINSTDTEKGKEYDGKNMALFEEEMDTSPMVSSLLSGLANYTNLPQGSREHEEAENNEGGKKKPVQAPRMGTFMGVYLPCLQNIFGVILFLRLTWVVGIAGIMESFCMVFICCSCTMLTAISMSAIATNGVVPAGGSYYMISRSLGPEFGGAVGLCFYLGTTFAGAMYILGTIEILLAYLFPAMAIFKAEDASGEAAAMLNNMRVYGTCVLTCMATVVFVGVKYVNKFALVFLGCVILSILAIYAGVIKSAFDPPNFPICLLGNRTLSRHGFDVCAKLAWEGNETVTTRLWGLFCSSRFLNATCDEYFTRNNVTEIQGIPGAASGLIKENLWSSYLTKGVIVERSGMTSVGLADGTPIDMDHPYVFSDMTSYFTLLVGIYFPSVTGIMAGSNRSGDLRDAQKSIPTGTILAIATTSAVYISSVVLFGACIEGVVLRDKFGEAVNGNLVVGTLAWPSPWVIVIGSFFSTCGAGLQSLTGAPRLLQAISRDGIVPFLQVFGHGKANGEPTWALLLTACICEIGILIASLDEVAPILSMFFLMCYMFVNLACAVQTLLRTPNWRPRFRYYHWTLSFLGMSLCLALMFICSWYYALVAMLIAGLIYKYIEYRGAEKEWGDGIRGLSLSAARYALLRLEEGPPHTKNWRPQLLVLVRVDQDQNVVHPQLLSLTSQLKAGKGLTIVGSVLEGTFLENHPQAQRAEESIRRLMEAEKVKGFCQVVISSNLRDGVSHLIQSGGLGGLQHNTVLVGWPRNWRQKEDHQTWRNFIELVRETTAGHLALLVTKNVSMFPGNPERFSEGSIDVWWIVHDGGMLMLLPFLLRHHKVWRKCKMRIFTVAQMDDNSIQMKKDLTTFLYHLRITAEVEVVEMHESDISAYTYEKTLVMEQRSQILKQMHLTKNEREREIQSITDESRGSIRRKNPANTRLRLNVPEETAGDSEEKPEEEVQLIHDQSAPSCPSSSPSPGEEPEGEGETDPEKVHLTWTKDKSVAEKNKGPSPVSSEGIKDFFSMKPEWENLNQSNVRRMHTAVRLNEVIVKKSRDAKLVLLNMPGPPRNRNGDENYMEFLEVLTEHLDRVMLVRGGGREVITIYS
KCNK3 block = human KCNK3 channel inhibition, primary screen; O14649; CHO-KCNK3 thallium flux, FluxOR fluorescence; hits give low values; B-score at 10 µM; 340,000 tested, 0.84% active; AID 602410;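 active means B-score under library mean minus 4 SD, starting fluorescence ratio at most library mean plus 5 SD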;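 further: more negative B-score means stronger inhibition of thallium flux through KCNK3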
hERG rescue = shields human hERG channel from block by proarrhythmic agents. Q12809. CHO-hERG, FluxOR thallium flux, dofetilide IC70 present. AID 1511. 310,000 tested, 0.51% active. activation (rescue from dofetilide block), less the hit threshold, % at 10 µM;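 active means activation above the mean of controls blocked by dofetilide plus 5 SD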;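 further: thallium influx through hERG after potassium depolarization seen as dye fluorescence rise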
KCNQ1 inh = blocks the human KCNQ1 potassium channel. CHO-K1 KCNQ1, FluxOR thallium flux fluorescence; hits give high values. B-score at 10 µM. P51787. 310,000 tested, 1.3% active;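 active means compounds whose thallium flux B-score, printed positive for inhibition, exceeds three library SD while starting fluorescence stays within three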;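 further: channel opened by potassium depolarization with thallium stimulus after 20 min compound exposure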
KCNK9 inh = human KCNK9 channel inhibition; HEK293 KCNK9, FluxOR thallium flux fluorescence; hits give low values; B-score at 10 µM; 310,000 tested, 1.2% active; AID 488922;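 active means ratio B-score over 3 SD below the library mean, with starting fluorescence within 5 SD of its mean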;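 further: negative B-score means less thallium flux so channel inhibition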
KCNQ1 pot = potentiates or activates the human KCNQ1 potassium channel | P51787 | AID 2648 | 310,000 tested, 0.35% active | B-score at 10 µM | CHO-K1 KCNQ1, thallium flux FluxOR fluorescence; hits give high values;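 active means fluorescence ratio B-score, a plate-corrected score, at least three library SD, with initial intensity B-score within 5 SD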
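assay system = CHO-K1 cells stably expressing KCNQ1 | medium = assay buffer, equal DMSO in all wells | timing = 37 °C overnight plating, 90-min dark dye load, 20-min compound pretreatment | measured by = kinetic FluxOR thallium fluorescence, 10-s 1-Hz baseline, 110-s post-stimulus read | measure = fluorescence change relative to baseline, converted to B score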
KCNK9 inh conf = confirmation of human KCNK9 potassium channel inhibitors; shares compounds with KCNK9 inh; HEK293 KCNK9 cells, FluxOR thallium flux fluorescence; inhibition, % at 10 µM; 4,900 tested, 43% active;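 active means thallium signal inhibited by more than 5 SD of the compound-free buffer control wells, on both duplicate plates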;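 further: 0% = assay buffer control wells without compound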
Kir21 sel = selectivity of KCNK9 modulators against mouse Kir2.1 | inhibition, % at 10 µM | shares compounds with KCNK9 inh | 4,900 tested, 4% active | Kir2.1 cells, FluxOR thallium flux fluorescence;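 active means thallium signal drop more than 5 SD beyond the mean of the no-compound control wells, seen in both duplicate plates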;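 further: signal is fluorescence rise after thallium addition divided by baseline fluorescence; plate controls were assay buffer only for no effect and full block by chlorpromazine control for full effect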
KCNK9 uninduced = second counter-screen for KCNK9 modulators: effect in non-induced cells. 4,900 tested, 40% active. inhibition, % at 10 µM. AID 492997. non-induced KCNK9-HEK293, FluxOR thallium flux. shares compounds with KCNK9 inh;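 active means thallium signal drop beyond 5 SD of the untreated control mean, on both duplicate plates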;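 further: plate controls were buffer only IC0 wells for no effect and SID17386958 at its maximal inhibitory level for full effect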
Active calls of the source: *; i = inactive; . = no result shown.

SMILES	KCC2 mod	KCNK3 block	hERG rescue	KCNQ1 inh	KCNK9 inh	KCNQ1 pot	KCNK9 inh conf	Kir21 sel	KCNK9 uninduced
CC(C)N(C(=O)c1ccc2nc(-c3ccccc3)c(-c3ccccc3)nc2c1)C(C)C	0.42	i	-9	i	i	i	.	.	.
Cc1ccc(S(=O)(=O)CNC(=O)c2ccccc2)cc1	.	i	-1	i	i	i	.	.	.
COc1ccc(NC(=O)c2ccc3c(c2)C(=O)N(CC2CCCO2)C3=O)c(OC)c1 (stereo not drawn)	.	i	-2	i	i	i	.	.	.
O=C(COC(=O)CN1C(=O)NC2(CCCCC2)C1=O)Nc1cc(F)ccc1F	.	i	.	.	.	.	.	.	.
COc1cccc(-c2nc(CS(=O)(=O)CC(=O)NCCc3ccccc3)c(C)o2)c1	.	i	-10	i	i	i	.	.	.
O=c1cc(N2CCN(c3cccc(Cl)c3)CC2)[nH]c(=O)n1C1CCCCC1	.	i	-3	i	i	i	.	.	.
Cc1cc(NCCOCCO)n2c(nc3ccccc32)c1C#N	.	i	-3	i	-14*	i	36%*	i	i
CC(C)(C)n1nnnc1C(c1cccs1)N(Cc1cccnc1)Cc1ccccc1Cl (stereo not drawn)	-1.1	i	-9	i	-19*	i	70%*	i	54%*
O=C(N/N=C/c1ccccn1)c1cc(-c2ccc3ccccc3c2)n[nH]1	-0.96	i	-9	i	-13*	i	45%*	i	31%*
O=C(Cn1cnc2c(nnn2Cc2ccccc2F)c1=O)N1CCN(c2ccccc2)CC1	.	i	-3	i	i	i	.	.	.
C/C(=N\NC(=S)NCCc1ccccc1)c1cccs1	8.6*	i	4	i	i	i	i	i	i
C=CCN=Cc1c(C)[nH]n(-c2ccccc2)c1=O	0.095	i	-4	i	i	i	.	.	.
CCOc1ccc(N(C)Cc2cc(=O)oc3ccc(OCC)cc23)cc1	.	i	-4	i	-11*	i	42%*	i	32%*
Cc1ccc(C(=O)Nc2ccc3c(c2)OCO3)cc1Cl	.	i	-3	i	i	i	.	.	.
Cn1c(NC(=O)C2CC2)cc(=O)n(C)c1=O	-0.17	i	-12	i	i	i	.	.	.
N#Cc1sc2nc(-c3cccs3)cc(-c3ccccc3)c2c1N	1.1	i	-4	i	i	i	.	.	.
CC1CN(c2cc(-c3ccccc3)c3ccccc3n2)CC(C)O1 (stereo not drawn)	0.054	i	-7	i	i	i	i	i	i
O=[N+]([O-])c1cccc(-c2cc3ccccc3[nH]2)c1	.	i	-16	i	i	i	.	.	.
Nc1nc(Nc2cccc(C(F)(F)F)c2)nc(C(F)(F)F)n1	-1.7	i	-6	i	-9.3*	i	40%*	i	i
COc1ccc(C(=O)COc2ccc3ccc(=O)oc3c2)c(OC)c1	.	i	-9	i	i	i	.	.	.
O=C(CN1C(=O)COc2ccc(Cl)cc21)NCC1CCCO1 (stereo not drawn)	.	i	-7	i	i	i	.	.	.
CCc1ccc(N(CC(=O)NC2CC2)S(=O)(=O)c2ccc(C)cc2)cc1	.	i	-4	i	i	i	.	.	.
COc1cc2c(cc1OC)C(C)N(C(=O)c1ccc(Cl)c(S(=O)(=O)N3CCCCC3)c1)CC2 (stereo not drawn)	.	i	-7	i	-11*	i	32%*	i	i
C=CCSc1nnc(-c2sc(-c3ccccc3)nc2C)n1C	.	i	-11	i	i	i	.	.	.
CC(C)C(c1nnnn1C(C)(C)C)N1CCOCC1 (stereo not drawn)	0.06	i	-13	i	i	i	.	.	.
SMILES	KCC2 mod	KCNK3 block	hERG rescue	KCNQ1 inh	KCNK9 inh	KCNQ1 pot	KCNK9 inh conf	Kir21 sel	KCNK9 uninduced
O=C(CCCl)N1c2ccccc2C=Cc2ccccc21	.	i	.	.	.	.	.	.	.
C=CCSc1nc(-c2ccc(OC)cc2)c(C#N)c(=O)n1CC=C	-1.3	i	-8	i	-8.7*	i	i	i	i
Cc1cc(Oc2ccc3ccccc3c2)nc(SCC(=O)c2ccccc2)n1	-1.1	i	-10	i	-13*	i	76%*	i	38%*
O=C(/C=C/c1ccccc1)N1c2ccccc2Sc2ccc(C(F)(F)F)cc21	0.44	i	-14	i	-9.2*	i	26%*	i	36%*
Cc1ccc(C)c(S(=O)(=O)C(C#N)c2nc3ccccc3nc2N2CCOCC2)c1 (stereo not drawn)	-1.5	i	-6	i	i	i	.	.	.
COc1ccc(-c2csc(N(CCCN(C)C)C(=O)c3ccccc3C)n2)cc1	.	i	-6	i	i	i	.	.	.
Cc1ccccc1N(CC(=O)N1CCOCC1)S(C)(=O)=O	0.39	i	-12	i	i	i	.	.	.
Cc1ccc2nc(SCC(=O)NCCCN3CCCC3=O)[nH]c2c1	.	i	.	.	.	.	.	.	.
O=C(Cn1cc(COc2ccc(Br)cc2[N+](=O)[O-])nn1)c1ccc(O)cc1	.	i	.	.	.	.	.	.	.
O=C(NCCSCc1ccccc1)c1ccccc1	-1.3	i	-7	i	i	i	.	.	.
COc1cc(C(=O)N(c2ccc(C)c(C)c2)C2C=CS(=O)(=O)C2)cc(OC)c1OC (stereo not drawn)	0.56	i	-7	i	i	i	.	.	.
O=C(CSc1nnc(CNC(=O)C23CC4CC(CC(C4)C2)C3)n1-c1ccccc1)Nc1ccc(F)cc1	-1.4	i	-7	i	i	i	.	.	.
Cc1nc2ccc(Br)cn2c1C(=O)N/N=C\c1ccccc1[N+](=O)[O-]	.	i	-9	i	i	i	.	.	.
OCCNc1nc(N2CCCCC2)nc2ccccc12	.	i	-5	i	i	i	.	.	.
COc1ccc(OC)c(NC(=S)N(CCc2c(C)[nH]c3ccc(C)cc23)Cc2cccs2)c1	-0.57	i	-19	i	-9.4*	i	34%*	i	30%*
O=C(NCCC(=O)N(Cc1ccco1)Cc1cccs1)c1ccc(Br)cc1	.	i	.	.	.	.	.	.	.
